A selection: hits, their analogues and other compounds. The true share with any hit is near 3%.
PLC-gamma1 inh = blocks human PLC-gamma1 enzyme activity; inhibition, % at 12.2 µM; P19174; AID 720700; purified PLC-gamma1, fluorogenic substrate, fluorescence; 0.84% of 370,000 active; in the data active = inhibition above about 9.5%
CendR NRP1 mod = alters CendR peptide binding to human NRP-1. inhibition, % at 25 µM. FAM-RPARPAR peptide binding to NRP-1, fluorescence polarization. O14786. 0.85% of 360,000 active;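 active = inhibition or corrected inhibition above about 18%, plus a signal ratio from 0.5 to 1.5, limit read from the data, passing the limit was not always enough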
Tn7 DDE FP = disrupts Tn7 cyclic peptide binding to fibrin D-Dimer-E complex | P02675 | FP displacement of FITC-Tn7 peptide from fibrin DD(E); 0% = median of compound wells per plate | inhibition, % at 8.3 µM | 0.13% of 370,000 active | AID 720508;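 active = inhibition above the mean of compounds falling within the control limits plus 3 SD of them, cut at about 14% in these data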;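 note: 0% = plate median of compound wells and 100% = 10 µM Aha-Tn7 peptide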
Target sequence (P02675 whole entry, looked up): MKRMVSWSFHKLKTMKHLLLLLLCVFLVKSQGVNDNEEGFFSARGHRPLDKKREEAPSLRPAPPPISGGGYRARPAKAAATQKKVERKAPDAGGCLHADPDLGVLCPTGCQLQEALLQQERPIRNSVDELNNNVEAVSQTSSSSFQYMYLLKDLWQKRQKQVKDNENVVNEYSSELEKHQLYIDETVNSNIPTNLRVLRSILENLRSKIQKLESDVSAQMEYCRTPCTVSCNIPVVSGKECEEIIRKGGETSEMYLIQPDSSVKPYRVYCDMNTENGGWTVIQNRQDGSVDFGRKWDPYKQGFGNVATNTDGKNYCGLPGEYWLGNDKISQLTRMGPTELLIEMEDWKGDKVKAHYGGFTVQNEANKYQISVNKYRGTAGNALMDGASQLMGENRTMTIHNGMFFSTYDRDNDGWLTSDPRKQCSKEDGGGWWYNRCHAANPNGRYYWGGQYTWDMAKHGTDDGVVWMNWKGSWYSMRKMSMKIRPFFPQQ
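Assay system: Human fibrin DD(E) protein | Medium: Tris buffer with calcium and detergent, pH 7.8 | Reagent: 0.1 µM fluorescent Tn7 | Compound dosing: Single point at 8.3 µM | Times: 10 min preincubation, 3 h with tracer, room temperature | Detection: Fluorescence polarization of the labelled Tn7 tracer | Controls: Aha-Tn7 high control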
Tn6 DDE FP = disrupts Tn6 cyclic peptide binding to fibrin D-Dimer-E complex; P02675; Fibrin DD(E) TRITC-Tn6 fluorescence polarization displacement; inhibition, % at 8.3 µM; 0.21% of 370,000 active;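 active = inhibition above a per-campaign cutoff: mean of compounds within control limits plus 3 SD, cut at about 15% in these data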;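 note: 0% = median of all compound wells on the plate and 100% = blocking peptide control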
KLK7 zymogen act = activates the human kallikrein-7 zymogen | AID 652039 | 0.9% of 370,000 active | activation, % at 7 µM | purified proKLK7, EDANS-DABCYL substrate fluorescence; 100% is mature enzyme control, 0% vehicle | P49862;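 active = activation above the mean of all tested compounds plus 3 SD, computed per campaign excluding outliers beyond control limits, cut at about 13% in these data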
PLC-beta3 inh = inhibitors of human phospholipase C beta3. 0.18% of 370,000 active. Purified PLC-beta3, fluorogenic substrate, fluorescence. Q01970. inhibition, % at 12.2 µM;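 note: 0% = median of compound wells on plate and 100% = full blocker control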
PLCgamma1 ctr = inhibits human PLC-gamma1 in PLC-beta3 counter-screen | shares compounds with PLC-gamma1 inh | purified PLC-gamma1, fluorogenic substrate, fluorescence | inhibition, % at 12.3 µM | 3.1% of 3,300 active | AID 743258; in the data active = inhibition above about 9.5%
PLCb3 confirm = confirmation of human PLC-beta3 inhibitors. 1% of 3,300 active. purified PLC-beta3, fluorogenic substrate fluorescence. shares compounds with PLC-gamma1 inh. inhibition, % at 12.3 µM. AID 743261
Numbers without * were called inactive; . = no result shown. Cut-off read from the data, not from the text of the source, unless noted: active = inhibition above about 11%; inactive = the rest.

SMILES	PLC-gamma1 inh	CendR NRP1 mod	Tn7 DDE FP	Tn6 DDE FP	KLK7 zymogen act	PLC-beta3 inh	PLCgamma1 ctr	PLCb3 confirm
CCC1CCCCN1C(=O)c1ccccc1OC1CCN(S(C)(=O)=O)CC1 (configuration not stated)	-2	8	-5	3	-1	-5	.	.
CCOC(=O)/C(C#N)=C1/SC(CC)C(=O)N1c1ccc(C)cc1 (configuration not stated)	2	9	5	6	-1	-2	.	.
CC(C)N(CCO)C(=O)CCc1nnc(Cc2cccc(C(F)(F)F)c2)o1	9.7*	-1	-5	-3	0	-2	-1	1
CCc1nc2nc(C)c(NS(=O)(=O)c3ccc(F)cc3)c(=O)n2[nH]1	11*	-9	-1	-5	-1	8	-2	1
CCOC(=O)N1CCN(C(=O)/C(=C\c2cccs2)NC(=O)c2cccs2)CC1	10*	6	-2	-3	1	1	6	8
COC(=O)c1c(-c2c(Cl)cccc2Cl)noc1C(=O)NNC(=O)N(C)C	9.8*	2	-2	6	0	1	4	-1
CCOC(=O)C(NC(=O)c1ccc(OC)cc1)(N1CCOCC1)C(F)(F)F (configuration not stated)	5	-2	-7	6	0	5	.	.
COc1ccccc1NC1=C(C)C(=O)CC1	-1	10	6	-4	0	3	.	.
N#CCC[C@@H]1CC[C@]2(CCCN(Cc3ccc(Br)cc3)C2)O1	9.5*	.	0	0	-1	3	3	5
CCOC(=O)CN(C(=O)CNC(=O)c1cccs1)C(C(=O)NC1CCCCC1)c1cccnc1 (configuration not stated)	7	-2	0	-4	1	2	.	.
Cc1nc(SCC(O)CCl)c([N+](=O)[O-])[nH]1 (configuration not stated)	11*	7	1	-4	1	13*	0	2
CC(C(=O)N=Nc1c(O)[nH]c2ccccc12)n1cnc2ccccc2c1=O (configuration not stated)	10*	-12	0	0	0	16*	-1	1
COCCN1C(=O)c2oc3cc(C)c(C)cc3c(=O)c2C1c1cccc(O)c1 (configuration not stated)	15*	0	-3	-12	0	-1	-8	-2
CCOC(=O)CNC(=O)Cc1ccc(Cl)cc1	10*	6	0	-2	0	-3	-4	0
COC(=O)[C@]12C[C@H](CC(=O)NCc3ccc(OC)c(OC)c3)C(=O)N(Cc3ccco3)C1=C[C@H](C(C)C)O[C@@H]2C1CC1	1	.	-8	-6	-1	2	.	.
CC(=O)c1ccccc1C(=O)N1CCC(CCC(=O)NCc2ccc(F)cc2)CC1	-1	-1	-7	-2	0	7	.	.
CCOc1ccc(-n2nnnc2SCC(=O)Nc2cccc(O)c2)cc1	13*	-3	-3	-1	0	4	-3	-3
O=C1CN(C(=O)c2ccccc2[N+](=O)[O-])C(c2ccccc2)c2cc(Br)ccc2N1 (configuration not stated)	9.7*	2	7	-2	0	-5	-3	-9
COC(=O)[C@]12C[C@H](CC(=O)NCc3cccs3)C(=O)N(CCc3ccc(OC)c(OC)c3)C1=C[C@H](COCc1ccccc1)O[C@@H]2C	1	.	-3	8	1	3	.	.
Cc1occc1C(=O)N/N=C/c1ccc(OCc2ccccc2)cc1	15*	3	-1	-4	-1	-1	-3	0
CCOC(=O)[C@]12CCCC=C1N(Cc1ccc(OC)cc1)C(=O)[C@@H]2CC(=O)NCCC(C)C	3	.	-6	-4	0	2	.	.
CC(C)(C)OC(=O)N1CCN(C(=O)c2[nH]cnc2C(=O)Nc2cccc(Cl)c2)CC1	9.7*	9	1	-2	0	1	-5	-3
Cc1ccc(N(CC(=O)NCc2cccnc2)S(C)(=O)=O)cc1C	12*	7	-3	-3	0	5	-3	1
CC(NS(C)(=O)=O)C(c1cccs1)N1CCN(C)CC1 (configuration not stated)	11*	-3	-1	-5	0	3	-4	0
CNc1cnc(-c2ccccc2OC)cn1	-319	10	1	0	11	-404	.	.
SMILES	PLC-gamma1 inh	CendR NRP1 mod	Tn7 DDE FP	Tn6 DDE FP	KLK7 zymogen act	PLC-beta3 inh	PLCgamma1 ctr	PLCb3 confirm
O=C(NCc1ccccn1)c1ccc(Cl)c(S(=O)(=O)N2CCCCCC2)c1	9.9*	17	5	-6	1	-9	-10	-7
CCSc1nnc(NC(=O)c2cc(C)oc2C)s1	11*	0	-6	0	0	3	-6	-3
S=C(NCCCc1cnc[nH]1)NCCCN(Cc1ccc(Cl)cc1)c1ccc(Br)cn1	11*	12	-3	8	0	9	4	3
CN1C2=N[C@H](c3ccc(Br)cc3)CC(=O)N2/C(=C\c2ccccc2)[C@@H]1c1ccccc1	-4	.	3	4	.	-3	.	.
COC(=O)c1cc(S(=O)(=O)N2CCN(C(C)=O)CC2)cn1C	2	.	-9	0	0	5	.	.
CCCCN(CCCC)c1nc2ccccc2nc1C(C#N)C(=O)NCCCOC (configuration not stated)	-44	128	5	14	-4	-57	.	.
N/C(=N\NC(=O)c1ccccc1)c1cc2ccccc2oc1=O	-11	11	-7	-3	-1	-16	.	.
CCCCCCCCN1C(=O)[C@@H](CC(=O)N2CCC(c3ccccc3)CC2)C[C@@]2(C(=O)OC)C1=C[C@H](C(C)C)O[C@@H]2C1CC1	2	.	-6	-1	0	2	.	.
O=[N+]([O-])c1ccccc1S(=O)(=O)N1CCc2ccccc2C1	2	6	-3	-1	-1	12*	-6	-2
COC(=O)NC(NC(=S)Nc1ccc([N+](=O)[O-])cc1)C(Cl)(Cl)Cl (configuration not stated)	5	6	-6	8	0	12*	5	7
NC(=O)c1cc(S(=O)(=O)NCCc2ccc(Cl)cc2)cs1	12*	1	-5	-4	0	-6	-6	-5
CC1(C)C2CC[C@]3(C)C(CC=C4[C@@H]5C[C@@](C)(CO)[C@@H](O)C[C@]5(C(=O)O)CC[C@]43C)[C@@]2(C)CC[C@@H]1O (some centres not stated)	.	-8	.	.	.	.	.	.
C[C@]12CCC(O)CC1=CCC1C2CC[C@]2(C)/C(=N\NC(N)=S)CCC12 (some centres not stated)	12*	3	-9	-5	0	-3	-3	-1
CCOC(=O)C(NC(=O)c1ccccc1)(N1CCOCC1)C(F)(F)F (configuration not stated)	10*	-1	-4	8	0	4	-3	-3
Cn1nnnc1SCc1ccc(C(=O)Nc2ccccc2F)cc1	0	-16	-1	4	0	1	.	.

Bioassay records deposited in PubChem by several laboratories.
